GASC-1 inh – inhibitors of human GASC-1 (JMJD2C) demethylase; GST-JMJD2C(1-420) H3K9me3 demethylation, DELFIA europium; inhibition, % at 2.35 µM; Q9H3R0; actives 0.069% (n = 330,000);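 active = more than half of a compound's replicate wells show inhibition beyond 50%, single wells judged on their own value; inconclusive = some, but no more than half, of replicates pass 50% inhibition; inactive = no replicate passes 50% inhibition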;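 note: signal counts dimethyl H3K9 product captured on neutravidin plate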
Apaf1 inhib – inhibitors of human Apaf-1 apoptosome; O14727; reconstituted apoptosome caspase-3 activity, DEVD-Rh110 fluorescence; inhibition, % at 20 µM; actives 0.71% (n = 330,000); AID 489030; active = inhibition of at least 40% at 20 µM
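Assay system – apoptosome proteins · Medium – Hepes buffer, pH 7.5 · Also added – cytochrome c with DEVD-Rh110 · Timing – 30 min compound preincubation, 50 min activation, room temperature · Detection – Rh110 fluorescence, excitation 480 nm, emission 540 nm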
GSTO1 inh – blocks human GSTO1 in RBBP9 counter-screen | recombinant GSTO1, activity-based probe fluorescence polarization | inhibition, % at 5.96 µM | actives 1.1% (n = 300,000) | AID 1974;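 active = inhibition above the campaign mean inhibition plus 3 SD, cut at about 35% in these data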
SUMO HTRF inh – inhibitors of human SUMOylation (UBC9); P63279; HTRF SUMOylation assay, SAE1/SAE2 + UBC9, in vitro; inhibition, % at 35 µM; actives 0.36% (n = 290,000); in the data active = inhibition above about 50%, passing the limit was not always enough; inconclusive = no clear call, values can overlap the other calls
TDP2 absorb – blocks human TDP2 phosphodiesterase activity; AID 720702; recombinant TDP2, T5PNP hydrolysis, p-nitrophenol absorbance 415 nm; O95551; inhibition, % at 12.8 µM; actives 0.34% (n = 370,000);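 active = inhibition above the mean of all tested compounds plus 3 SD, set per campaign, cut at about 25% in these data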
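test system = human TDP2 enzyme | input = TDP2 enzyme at 120 nM final | medium = 50 mM Tris-HCl pH 7.5 with Mg2+, KCl, DTT, BSA | also added = T5PNP substrate, 5 mM | times = 2 h at 37 °C | technique = epi absorbance | benchmarks = high control without enzyme, low control DMSO plus TDP2 | replication = each compound tested once, singlicate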
PAD4 FP inh – blocks human protein arginine deiminase 4; recombinant PAD4, RCA probe fluorescence polarization; inhibition, % at 6.36 µM; actives 0.41% (n = 330,000); AID 485272;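 active = percent inhibition above a cutoff equal to the mean of all tested compounds plus 3 SD, cut at about 15% in these data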
Target sequence (Q9UM07 whole entry, looked up): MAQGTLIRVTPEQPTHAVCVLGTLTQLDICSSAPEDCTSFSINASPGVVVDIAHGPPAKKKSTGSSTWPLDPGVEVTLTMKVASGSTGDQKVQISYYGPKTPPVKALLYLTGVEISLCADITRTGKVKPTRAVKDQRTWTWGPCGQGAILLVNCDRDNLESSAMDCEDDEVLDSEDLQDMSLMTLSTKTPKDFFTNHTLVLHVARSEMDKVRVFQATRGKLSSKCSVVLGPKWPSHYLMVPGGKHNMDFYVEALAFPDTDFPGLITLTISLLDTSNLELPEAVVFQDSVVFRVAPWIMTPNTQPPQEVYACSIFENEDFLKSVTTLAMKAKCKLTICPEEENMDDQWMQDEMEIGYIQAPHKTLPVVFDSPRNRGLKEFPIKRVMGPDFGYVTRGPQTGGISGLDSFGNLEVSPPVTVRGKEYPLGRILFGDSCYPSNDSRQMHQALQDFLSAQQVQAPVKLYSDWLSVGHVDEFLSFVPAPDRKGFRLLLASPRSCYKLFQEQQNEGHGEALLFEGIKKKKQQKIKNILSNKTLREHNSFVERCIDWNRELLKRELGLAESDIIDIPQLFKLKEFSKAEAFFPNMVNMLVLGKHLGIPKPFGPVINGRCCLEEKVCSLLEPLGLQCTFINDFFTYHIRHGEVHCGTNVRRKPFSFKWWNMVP
GSTO1 confirm – GSTO1 (human) inhibition, confirmation; recombinant GSTO1, probe fluorescence polarization; shares compounds with GSTO1 inh; actives 54% (n = 2,400); inhibition, % at 5.96 µM;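 active = inhibition above the primary screen's cutoff, its mean inhibition plus 3 SD, cut at about 35% in these data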;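 note: loss of polarization as inhibitors block binding of rhodamine sulfonate ester activity probe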
GSTO1 ABPP inh – inhibitors of recombinant human GSTO1; inhibition, % at 1 µM; AID 463110; gel ABPP SE-Rh probe fluorescence; actives 30% (n = 130); shares compounds with GSTO1 inh;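 active = inhibition of the enzyme GSTO1 above about 75%, limit read from the data; inactive = inhibition below that limit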
Hits are given with their value; i = inactive; ? = inconclusive; nt = no result given; ! = repeats disagree. Rows were chosen to be rich in hits. Some 1.6% of all compounds tested hit in one or more screens of this group.

SMILES	GASC-1 inh	Apaf1 inhib	GSTO1 inh	SUMO HTRF inh	TDP2 absorb	PAD4 FP inh	GSTO1 confirm	others
CC1CCc2c(sc3nc(C(C)(C)C)nc(N4CCN(C(=O)CCl)CC4)c23)C1 (stereo not drawn)	i	i	73	i	i	i	74	GSTO1 ABPP inh=i
CCOC(=O)c1c(CC(C)C)csc1NC(=O)CCl	i	i	76	i	i	i	92
COc1cc2c(cc1NC(=O)CSc1nnc(Cc3cccs3)n1C)oc1ccccc12	i	i	46	i	i	i	i
COCC#Cc1ccc(CC[C@H]2O[C@H]3CC[C@H](CO)O[C@H]3C[C@H]2n2cc(C(C)(C)O)nn2)cc1	nt	nt	nt	nt	i	nt	nt
CC(=O)C(C(C)=O)c1c(Cl)c(O)c(O)c2c(C(=O)c3ccccc3)coc12	i	i	58	i	i	i	i
Cc1n[nH]c(=S)n1/N=C/c1c(O)ccc2ccccc12	i	i	59	i	i	i	i
CC(C)(N[C@@H](Cc1ccccc1)C(=O)NCCc1c[nH]c2ccccc12)C(=O)NC1CCCCC1	nt	nt	nt	nt	i	nt	nt
CC1=NOC(=O)/C1=C/c1ccc(N(C)C)cc1	i	i	i	i	i	i	nt
C/C(=C\C(=O)c1ccccc1)Nc1ccc(O)cc1	i	i	78	i	i	50	i
COc1cccc2cc(C(=O)NCc3ccccc3)c(=N)oc12	i	i	i	i	i	i	nt
Cc1cc2cc(CNS(=O)(=O)c3ccc4ccccc4c3)ccc2n1C	i	i	i	i	i	i	nt
O=C(O)c1ccc(N=Nc2c(O)ccc3ncccc23)cc1	i	i	60	i	i	i	41
CCN(CC)S(=O)(=O)c1cccc(C(=O)N/N=C/c2ccc(O)c(O)c2O)c1	i	nt	63	50	i	i	i
CCCCCc1ccc(NC(=O)O[C@@H]2CC[C@@]34CCCN3C(=O)CCC[C@H]4C2)cc1	nt	nt	nt	nt	i	nt	nt
C=CCCC(=O)N[C@H]1CC[C@@]23CCCN2C(=O)CCC[C@H]3[C@H]1CCC	nt	nt	nt	nt	i	nt	nt
Cc1csc(Cn2c(CN(C)C)nc3ccccc3c2=O)n1	i	i	43	i	i	i	i
O=c1c2ccccc2nc(COc2ccccc2)n1/N=C/c1ccc(O)c(O)c1	i	i	53	i	i	i	i
O=S1(=O)c2ccc(Br)cc2OC[C@@H](Cc2ccccc2)N1Cc1cn(Cc2ccc(C(F)(F)F)cc2)nn1	nt	nt	nt	nt	i	nt	nt
Cc1ccc(NC(=O)COc2ccccc2)cc1Cl	i	i	i	i	nt	i	nt
COc1ccc(CCNC(=O)C(NC(=O)OCc2ccccc2)C(C)C)cc1OC (stereo not drawn)	i	i	i	i	i	i	nt
COC(=O)c1cc(-c2cc(F)cc(OC)c2)c(=O)n2c1CCC2	nt	nt	nt	nt	i	nt	nt
COc1ccc(CSc2nnc(SCC(=O)Nc3ccccc3-c3ccccc3)s2)cc1	nt	nt	nt	nt	i	nt	nt
N/C(=N/OC(=O)c1cccc([N+](=O)[O-])c1)c1cccc([N+](=O)[O-])c1	i	i	i	i	i	i	nt
O=C(N/N=C/c1ccc(O)c(O)c1)c1cccc(S(=O)(=O)N2CCCC2)c1	i	i	67	nt	i	i	i
Oc1ccc(-c2cn3ccccc3n2)cc1O	i	i	43	i	i	i	i
SMILES	GASC-1 inh	Apaf1 inhib	GSTO1 inh	SUMO HTRF inh	TDP2 absorb	PAD4 FP inh	GSTO1 confirm	others
Cc1ccc(S(=O)(=O)/N=C2/C=C(Sc3ncn[nH]3)C(=O)c3ccccc32)c(C)c1	i	nt	91	96	nt	16	93
CCOC(=O)[C@H](Cc1ccccc1)NC(=O)[C@H]1C[C@@]2(N3CCCCC3)c3ccccc3N(C(=O)OC(C)(C)C)[C@H]2N1C(=O)OC(C)(C)C	nt	nt	nt	nt	i	nt	nt
O=[N+]([O-])c1ccc(/C=N/n2cnc3ccccc32)s1	i	i	55	i	i	i	i
CC(c1ccccc1)n1cc(C(=O)N2CCCN(Cc3ccccc3)CC2)nn1 (stereo not drawn)	nt	nt	nt	nt	i	nt	nt
O=C(NCCc1ccccc1F)c1ccc2c(c1)ncn2C1CCCCC1	nt	nt	nt	nt	i	nt	nt
O=C(OCC(=O)c1c[nH]c2ccccc12)c1ccc([N+](=O)[O-])s1	i	i	46	i	i	i	i
COC(=O)\C(C(C)=O)=C(/C=C/C=C/C=C/N(C)C)N(C)C	i	i	38	i	i	i	i
CC(C)c1cc(C(=O)N(C2CCCCC2)C2CCCCC2)no1	nt	nt	nt	nt	i	nt	nt
O=C(OCC(=O)N1CCN(C(=O)c2ccco2)CC1)C1=COCCO1	i	i	i	i	i	i	nt
C=CCN1C=C2C(=O)C(C)(OC(=O)c3ccco3)C(=O)C(C=C)=C2C=C1C1CC1 (stereo not drawn)	i	i	39	nt	nt	i	i
COC(=O)Cn1nc(-c2ccccc2)c2cccc(C(F)(F)F)c21	nt	nt	nt	nt	i	nt	nt
COc1ccc(C2C(C#N)=C(N)Oc3n[nH]c(-c4ccccn4)c32)c(OC)c1OC (stereo not drawn)	i	i	43	i	i	i	i
Cc1[nH]n(-c2ccccc2)c(=O)c1-c1ccccc1	i	i	i	i	i	i	nt
COc1ccc(S[C@]2(C(=O)NCc3ccccc3)CC(=O)N[C@@H]2c2ccc(OC)cc2)cc1	nt	nt	nt	nt	i	nt	nt
O=C(CCl)Nc1cccc(-c2cnc3ccccc3n2)c1	i	i	69	i	i	i	94
CC(=O)NN1C(=O)/C(=C\c2ccc(Br)o2)SC1=S	i	i	69	i	i	i	79
Fc1cccc(CNC(=S)OC2CCC23CCC(c2ccccc2)CC3)c1 (stereo not drawn)	nt	nt	nt	nt	i	nt	nt
Cc1ccc(N/N=C2\CC(=O)c3ccccc32)cc1Cl	i	76	48	i	nt	i	i
COc1ccc(CCNC(=O)c2noc(C(C)C)c2[N+](=O)[O-])cc1OC	i	i	39	i	i	i	i
Cc1cc(C(=O)CCl)c(C)n1-c1cccc([N+](=O)[O-])c1	i	i	96	i	i	i	94
Cn1ccnc1C(=O)O[C@@H]1CCC[C@@]2(C(=O)N(Cc3ccccc3)c3ccccc32)[C@H]1NC(=O)CCc1ccccc1	nt	nt	nt	nt	i	nt	nt
Oc1ccccc1C=Nc1cccc2ccccc12	i	i	i	i	i	i	nt
COC(=O)C1Cc2c([nH]c3ccccc23)C2(CCN(Cc3ccccc3)CC2)N1 (stereo not drawn)	i	i	62	i	i	i	i
O=C(CCc1ccc(O)c(O)c1)N/N=C/c1ccc2c(c1)OCO2	i	i	44	i	i	i	i
Nc1c(S(=O)(=O)O)cc(NC(=O)c2ccccc2)c2c1C(=O)c1ccccc1C2=O	i	i	41	i	nt	i	63
O=S1(=O)c2cccc3cccc(c23)N1CCBr	i	i	45	i	i	i	51
Cc1ccc(NC(=O)C[n+]2ccn(C3=C([O-])c4ccccc4C3=O)c2)cc1	i	i	i	i	i	i	nt
COC(=O)C1CN(Cc2cn(Cc3ccc(F)cc3)nn2)CCS(=O)(=O)N1Cc1ccc(C)cc1 (stereo not drawn)	nt	nt	nt	nt	i	nt	nt
CC1=CC(C)(C)N2C(=O)C3(C(C#N)=C(N)OC4=C3C(=O)CC(C)(C)C4)c3cccc1c32 (stereo not drawn)	i	i	nt	i	i	nt	nt
CC(Sc1nc2ncc(Cl)cc2[nH]1)C(=O)c1c(N)n(C)c(=O)n(C)c1=O (stereo not drawn)	i	i	74	nt	i	i	i

Assay outcomes deposited in PubChem BioAssay by several laboratories.
